Screens: PubChem BioAssay, several laboratories
Compounds with a hit are over-represented: about 3.2% of the library has one in this group of screens.
NR2E3 ag-1 – agonists of human nuclear receptor NR2E3 | inhibition of corepressor binding, % at 4.78 µM | AID 2300 | 320,000 compounds, 0.12% hits | Q9Y5X4 | GST-NR2E3/biotin-RetCOR TR-FRET, 1536-well;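 active = percent inhibition above the cutoff of mean plus 3 SD of all tested compounds, set per screening campaign, cut at about 20% in these data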;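 note: 0% = DMSO wells and 100% = biotin wells as full block of FRET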
Target sequence (Q9Y5X4 whole entry, looked up): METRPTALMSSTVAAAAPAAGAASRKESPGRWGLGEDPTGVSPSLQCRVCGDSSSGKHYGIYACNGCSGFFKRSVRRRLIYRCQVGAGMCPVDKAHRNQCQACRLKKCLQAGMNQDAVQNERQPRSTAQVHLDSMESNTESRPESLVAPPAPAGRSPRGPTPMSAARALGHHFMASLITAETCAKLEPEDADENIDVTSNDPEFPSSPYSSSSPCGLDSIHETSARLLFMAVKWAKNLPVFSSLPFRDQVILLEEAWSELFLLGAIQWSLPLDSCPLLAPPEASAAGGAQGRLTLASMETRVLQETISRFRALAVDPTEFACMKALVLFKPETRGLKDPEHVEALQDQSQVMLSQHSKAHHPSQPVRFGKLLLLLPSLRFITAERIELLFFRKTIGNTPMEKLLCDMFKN
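Material: NR2E3–RetCOR corepressor complex / Amount: 1.35 nM GST-NR2E3 / Medium: Tris pH 7.5 / Compound: single nominal compound dose of 4.8 µM / Incubation: 5 h at 4 °C / Technique: TR-FRET, Eu(K)-anti-GST donor, streptavidin-D2 acceptor, ex 340, em 617/671 nm / Read-out basis: percent loss of FRET ratio relative to control wells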
SMARCA2 act – SMARCA2 function activation, primary screen; MG213 cells, MMTV-luciferase reporter, dexamethasone, overnight; activation, % at 9.1 µM; 370,000 compounds, 1% hits; in the data active = activation above about 7.8%;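 note: 0% = vehicle wells and 100% = reference activator wells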
DAX1 inh-1 – blocks DAX1 repression of SF-1 activated StAR promoter. 370,000 compounds, 1.1% hits. HEK293T StAR-luciferase reporter, SF-1/DAX-1 repression relief. inhibition, % at 6.8 µM. AID 652010;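 active = inhibition above the mean over all tested compounds plus 3 SD, cut at about 3.6% in these data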;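 note: 0% = DAX-1 cells with DMSO and 100% = cells lacking DAX-1 with DMSO; higher inhibition means more luminescence from relief of DAX-1 repression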
GASC-1 inh – inhibitors of human GASC-1 (JMJD2C) demethylase. Q9H3R0. GST-JMJD2C(1-420) H3K9me3 demethylation, DELFIA europium. inhibition, % at 2.35 µM. 330,000 compounds, 0.069% hits;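 active = more than half of a compound's replicate wells show inhibition beyond 50%, single wells judged on their own value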;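 note: signal counts dimethyl H3K9 product captured on neutravidin plate; 0% = median of DMSO wells and 100% = 0.3 times that DMSO median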
DAX1 inh-2 – inhibits human nuclear receptor DAX1; P51843; HEK293 Gal4-DAX1 luciferase reporter, luminescence; inhibition, % at 6.75 µM; 340,000 compounds, 0.99% hits; AID 504766;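 active = inhibition above the mean over all tested compounds plus 3 SD, cut at about 4.2% in these data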;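 note: 0% = DAX1-transfected cells with DMSO and 100% = empty-vector control cells with DMSO; inhibition shows as a rise in luminescence from relieved DAX1 repression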
Target sequence (P51843 207-470 limits assumed): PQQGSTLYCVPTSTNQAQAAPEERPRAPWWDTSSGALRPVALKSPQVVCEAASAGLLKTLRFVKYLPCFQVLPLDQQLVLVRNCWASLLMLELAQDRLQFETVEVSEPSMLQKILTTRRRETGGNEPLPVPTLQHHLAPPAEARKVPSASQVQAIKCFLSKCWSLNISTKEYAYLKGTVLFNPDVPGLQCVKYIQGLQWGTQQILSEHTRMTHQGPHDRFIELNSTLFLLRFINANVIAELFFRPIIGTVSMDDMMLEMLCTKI
NR2E3 ag-2 – activates human NR2E3 receptor; Q9Y5X4; CHO-S Gal4-NCOR/VP16-NR2E3 two-hybrid, luciferase; inhibition of corepressor binding, % at 3.98 µM; 360,000 compounds, 0.35% hits;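 active = inhibition above the mean of all tested compounds plus 3 SD, cut at about 70% in these data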;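 note: 0% = DMSO with NR2E3 transfected cells and 100% = cells lacking NR2E3 construct; higher means lower luciferase signal from less NR2E3 corepressor binding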
SMARCA2 conf – SMARCA2 activation, confirmation screen; 3,500 compounds, 30% hits; activation, % at 9.1 µM; shares compounds with SMARCA2 act; MG213 cells, MMTV-luciferase with dexamethasone, luminescence, overnight; MG213 cells expressing E1A, Rb sequestered; DMSO wells 0%, reference activator 100%; AID 652260;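 active = activation above its plate's cutoff, the mean activation of tested wells plus 3 SD, cut at about 7.9% in these data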
GAL4-VP16 Luc – activates GAL4-VP16 luciferase, flagging SMARCA2 activator hits; shares compounds with SMARCA2 act; AID 686939; activation, % at 9.1 µM; HEK293 GAL4-VP16 pG5luc reporter, luciferase luminescence; scaled: DMSO wells 0%, SAHA wells 100%; 3,500 compounds, 41% hits;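 active = activation above the solvent-only control well mean plus 3 SD, averaged across control plates, cut at about 5.2% in these data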
Active calls of the source: *; · = no result given.

SMILES	NR2E3 ag-1	SMARCA2 act	DAX1 inh-1	GASC-1 inh	DAX1 inh-2	NR2E3 ag-2	SMARCA2 conf	GAL4-VP16 Luc
COc1ccc(NC(=O)C2CCCN(S(=O)(=O)c3ccc4[nH]c(=O)ccc4c3)C2)cc1OC (stereo not drawn)	0	15*	0	3	0	13	-5	1
COc1ccc(CCNC(=O)CCn2c(=O)c3cccn3c3cccnc32)cc1OC	1	12*	0	16	-1	-11	7.9*	1
Cc1ccc(NC(=O)COc2ccc3c(c2)OCO3)c(C)c1	2	3	3	-2	0	-20	·	·
Cc1cccc(NNC(=O)C(=O)NNc2cccc(C)c2)c1	0	-3	0	10	·	41	·	·
O=C1NC(=S)N/C1=C/c1cc2c(cc1[N+](=O)[O-])OCO2	-1	11*	-1	31	0	-28	2	3
O=C(c1cc2cc(Br)ccc2o1)N1CCN(c2ccccc2)CC1	5	8.1*	3	9	3	-20	1	5
COc1ccc2c(c1)CCCN2C(=O)C1CCCN(S(=O)(=O)c2c(C(C)C)cc(C(C)C)cc2C(C)C)C1 (stereo not drawn)	·	-3	0	·	·	·	·	·
Cc1cccc(-c2noc(CCc3ccccc3)n2)c1	3	11*	1	-1	3	-49	4	6.7*
O=C(NC(=S)Nc1ccc([N+](=O)[O-])cc1O)C1CCCCC1	5	-2	4	-4	1	-4	·	·
CCc1nc(C)cc2c1sc1ccccc12	-1	10.0*	0	-3	·	-31	11*	1
O=S1(=O)C=CCN1Cc1cn(Cc2cccc(C(F)(F)F)c2)nn1	·	1	1	·	·	·	·	·
O=C(O)/C=C\c1cc2c(cc1[N+](=O)[O-])OCO2	-4	-2	0	-4	1	9	·	·
COc1ccc(C(=O)NCCN(C)C)c2nc3ccccc3cc12	·	12*	-4	·	-3	-15	95*	7.3*
Cc1c(/C=N/NC(=O)c2ccc(Br)o2)cnn1C	-1	14*	1	-4	·	-28	2	1
CN(C)C(=O)CCc1nc(-c2ccc(C(C)(C)C)cc2)no1	1	11*	1	4	0	70	3	5.3*
Cc1nc2c(OCc3ccc(F)cc3)cccn2c1N(C)C(=O)CCC1CCCC1	·	-4	-2	·	·	8	·	·
Cc1nc2c(OCc3ccc(Cl)cc3)cccn2c1N(C)C(=O)CCC1CCCC1	·	8.3*	-1	·	·	-11	-4	-1
COC(=O)CC1C(=O)NCCN1C(=O)c1ccc([N+](=O)[O-])cc1 (stereo not drawn)	0	10.0*	0	1	1	-6	5	0
COC(=O)c1nn(-c2ccc3c(c2)OCO3)cc1O	1	9.0*	2	-10	1	-112	13*	11*
NC(=O)c1sc2nc(-c3ccccc3)ccc2c1N	4	8.1*	1	-3	3	-116	7	10*
COc1cccc2nc3c(C(=O)NCCN(C)C)cccc3cc12	·	10*	-5	·	-2	-32	42*	2
CC(C)(C)N/N=C1\CC(c2ccccc2)Oc2ccccc21 (stereo not drawn)	3	3	0	4	0	-13	·	·
CCCn1c(/C=C/c2ccco2)nc2ccccc21	3	6	0	3	1	-25	·	·
O=C(Nc1cccc(F)c1)OCCCN1CCC2(CCC(c3ccccc3)CC2)C1 (stereo not drawn)	·	-2	0	·	·	·	·	·
CN(C)CCNC(=O)c1cccc2nc3c(ccc4ccccc43)nc12	·	19*	-7	·	-1	0	32*	4
SMILES	NR2E3 ag-1	SMARCA2 act	DAX1 inh-1	GASC-1 inh	DAX1 inh-2	NR2E3 ag-2	SMARCA2 conf	GAL4-VP16 Luc
O=C(NCCN1C(=O)C2C3C=CC(C3)C2C1=O)NCc1ccccc1 (stereo not drawn)	4	-1	-2	1	2	-19	·	·
CCCC(=O)Nc1nnc(SCC(=O)N2CCCCC2)s1	1	-1	0	4	4	-44	·	·
CC(C)[C@H](NC(=O)c1ccc(F)cc1)C(=O)N(C)Cc1cccs1	1	-2	-1	10	-1	0	·	·
Nc1ccc2c(c1Cl)C(=O)c1ccc(N)c(Cl)c1C2=O	·	10*	0	-15	2	-52	23*	5.2*
CC1(C(=O)OCC(=O)NCc2ccc(Cl)cc2)CC1(Cl)Cl (stereo not drawn)	·	8.6*	0	-1	-1	6	-2	0
O=c1c(-c2ccc(O)cc2)coc2cc(OC3OC(CO)C(O)C(O)C3O)cc(O)c12 (stereo not drawn)	2	6	0	4	0	-12	·	·
N#CC(C#N)=Cc1ccc(NC(=O)c2ccc(Br)cc2)cc1	0	9.2*	0	-3	0	-29	4	5
O=C(c1cc2c(c(-c3cccc(-c4ccncc4)c3)n1)[C@@H](CCO)N(C(=O)c1ccc3c(c1)OCO3)C2)N1CCOCC1	·	8.1*	3.7*	·	·	-5	9.2*	0
COc1ccccc1Nc1ncnc2c1cnn2-c1cccc(C)c1	1	4	0	0	0	-70	·	·
COc1cc2c(cc1OC)C(c1cc3ccc(C)cc3[nH]c1=O)N(C(=O)c1ccco1)CC2 (stereo not drawn)	0	11*	0	-1	0	-6	0	1
CCCC(=O)Nc1nnc(SCC)s1	0	8.5*	-1	0	0	-10	3	2
CN(C)CCNC(=O)c1cc(Sc2ccc(F)cc2)nc2ccccc12	-5	·	·	29	·	·	·	·
Cc1ccc(-n2ncc3c(NCc4cccnc4)ncnc32)cc1C	5	1	0	8	1	10	·	·
O=[N+]([O-])c1cccc(-c2cn3ccccc3n2)c1	5	12*	3.7*	-2	1	-145	11*	4
Cc1c(/C=N\NC(=O)c2ccc(F)cc2)cnn1C	-2	1	0	4	-1	-6	·	·
COc1ccccc1CN(C)C(=O)c1ccc(S(=O)(=O)NCc2ccco2)cc1	-2	11*	-1	16	-1	15	1	3
CN(C)c1ccc(-c2cc3ccccc3c(=O)o2)cc1	·	7	3	9	2	-161	·	·
Cc1c(/C=N\NC(=O)c2cccc(F)c2)cnn1C	1	0	1	0	4	-80	·	·
CC(=O)c1cccc(NC(=O)N2CCc3ccccc3C2)c1	6	8.2*	0	-7	1	-121	4	7.8*
O=C(CSc1nnc(COc2ccccc2)n1-c1ccccc1)Nc1ccc2c(c1)OCCO2	·	-4	2	·	·	·	·	·
